Test results taken from ChEMBL document CHEMBL1146490, “New diterpenoids from Viburnum awabuki” (2004).
Values after ≈ are worked out from the molar mass of the structure shown.

Tests used:
Assay type in all cases: functional
Conditions in all cases: read-out: ED50 (the source's name)
P388 = test: Cytotoxicity against mouse P388 cells
Procedure, shortened: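 P-388 is a mouse lymphocytic leukemia line, supplied by J. M. Pezzuto (Purdue University), grown in culture and tested by the same previously described cytotoxicity procedure.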

A549 = test: Cytotoxicity against human A549 cells
Procedure, shortened: (§1)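 Standard cytotoxicity procedure from earlier work. A549 is a human lung adenocarcinoma line and HT-29 a human colon adenocarcinoma line, both grown as cell cultures. Potency is given as ED50 in µg/mL.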

HT-29 = test: Cytotoxicity against human HT-29 cells; procedure, shortened: as §1

Structure (SMILES)	EC50 (P388) [µg/mL]	EC50 (A549) [µg/mL]	EC50 (HT-29) [µg/mL]
CC(C)=CC(=O)O[C@@H]1/C=C/[C@@](C)(C/C=C/C(C)(C)O)C/C=C(/CO)CC[C@@H]2O[C@]21C [VIBSANIN P]	2.25 (≈ 5.38 µM)	4.62 (≈ 11 µM)	9.97 (≈ 23.8 µM)
COC(C)(C)/C=C/C[C@]1(C)/C=C/[C@@H](OC(=O)C=C(C)C)[C@]2(C)O[C@H]2CC/C(CO)=C\C1 [VIBSANIN Q]	< 10	–	–
C=C(C)/C=C/C[C@]1(C)/C=C/[C@@H](OC(=O)C=C(C)C)[C@]2(C)O[C@H]2CC/C(CO)=C\C1 [VIBSANIN R]	< 10	–	–
C=C(C)C(O)CC[C@]1(C)/C=C/[C@@H](OC(=O)C=C(C)C)[C@]2(C)O[C@H]2CC/C(CO)=C\C1 (some centres not stated) [VIBSANIN S]	< 10	–	–
CC(C)=CC(=O)O[C@@H]1/C=C/[C@@](C)(C/C=C/C(C)(C)O)C/C=C(/C=O)CC[C@@H]2O[C@]21C [VIBSANIN T]	< 10	–	–
CC(C)=CC(=O)O[C@@H]1/C=C/[C@@](C)(CCC(O)C(C)(C)O)C/C=C(/CO)C(=O)/C=C/[C@@]1(C)O (some centres not stated) [VIBSANIN U]	< 10	–	–
C=C(C)C(O)CC[C@]1(C)/C=C/C[C@]2(C)O[C@H]2CC/C(C=O)=C\C1 (some centres not stated) [VIBSANIN V]	< 10	–	–
CC(=O)C[C@@H]1C(=O)C(CO)=CC[C@](C)(CCC(O)C(C)(C)O)[C@H]1/C=C/OC(=O)C=C(C)C (some centres not stated) [VIBSANIN W]	2.18 (≈ 4.84 µM)	5.6 (≈ 12.4 µM)	8.15 (≈ 18.1 µM)
